From PubChem BioAssay AID588559 (The Scripps Research Institute Molecular Screening Center, 2011)
The source made the active and inactive calls.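 The calls were made as follows: active = PAD4 enzyme activity blocked 50% or more; inactive = under 50% inhibition.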

What follows are compounds tested against Protein-arginine deiminase type-4 (Homo sapiens) (UniProt Q9UM07) (assay: PAD4 inhibitors, single-concentration test, late-stage follow-up, biochemical, BAEE substrate, colorimetric citrulline readout (AID 588559)). Details: recombinant PAD4, BAEE substrate, colorimetric citrulline detection; at 100 µM; hits give high values.
Method in brief: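 Benchmarks: DMSO vehicle control; system: recombinant PAD4; amount: PAD4 at 0.2 µM; medium: Tris pH 7.6, Ca2+ and DTT; signal: colorimetric citrulline absorbance at 540 nm; evaluation: percent inhibition of citrulline formation relative to DMSO, via citrulline standard; incubation: 15 min enzyme–compound preincubation, then 15 min BAEE reaction, 37 °C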

Chain of Protein-arginine deiminase type-4 (Homo sapiens) (Q9UM07 whole entry, looked up): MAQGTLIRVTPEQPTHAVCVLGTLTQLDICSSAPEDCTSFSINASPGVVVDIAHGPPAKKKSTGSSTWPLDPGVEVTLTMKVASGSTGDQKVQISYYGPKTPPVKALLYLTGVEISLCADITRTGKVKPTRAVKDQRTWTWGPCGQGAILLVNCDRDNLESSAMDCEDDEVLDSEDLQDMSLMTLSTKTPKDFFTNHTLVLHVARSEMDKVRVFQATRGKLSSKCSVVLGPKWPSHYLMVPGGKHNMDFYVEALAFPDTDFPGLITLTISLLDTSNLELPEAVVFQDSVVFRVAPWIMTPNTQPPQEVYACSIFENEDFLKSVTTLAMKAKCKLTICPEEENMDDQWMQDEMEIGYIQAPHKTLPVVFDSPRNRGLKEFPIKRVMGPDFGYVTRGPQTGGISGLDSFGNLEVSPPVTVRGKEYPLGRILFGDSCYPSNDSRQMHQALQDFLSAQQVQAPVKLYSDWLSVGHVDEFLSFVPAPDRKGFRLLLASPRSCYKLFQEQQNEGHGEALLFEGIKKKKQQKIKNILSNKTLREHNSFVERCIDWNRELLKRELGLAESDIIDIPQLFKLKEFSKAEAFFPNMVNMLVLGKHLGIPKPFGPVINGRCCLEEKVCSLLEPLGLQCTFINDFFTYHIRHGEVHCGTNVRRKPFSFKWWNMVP

| SMILES | inhibition |
| --- | --- |
| COC(=O)c1nnc(C(=O)OC)c(-c2ccc3c([N+](=O)[O-])c(OC)ccc3n2)n1 | -12% (inactive) |
| COC(=O)c1nnc(C(=O)OC)c(-c2ccc3ccccc3n2)n1 | -21% (inactive) |
| COC1=C(I)C(=O)c2nc(C#N)ccc2C1=O | 98% |
| O=C1C(O)=C(O)C(=O)c2ncccc21 | 98% |
| O=C1C=C(Br)C(=O)c2ncccc21 | 100% |
| COc1ccc2nc(C#N)ccc2c1 | -10% (inactive) |
| COC(=O)c1cccc(-c2ccc3c(n2)C(=O)C(N)=CC3=O)n1 | 91% |
| O=C1C(Br)=CC(=O)c2ncccc21 | 97% |
| COC(=O)c1nc(C(=O)OC)c(N)c(-c2ccccc2Br)c1C | 9% (inactive) |
| NC1=CC(=O)c2cccnc2C1=O | 98% |
| COC1=C(N)C(=O)c2ncccc2C1=O | 99% |
| COC(=O)c1nc(C(C)=O)c2[nH]c3ccccc3c2c1C | 0% (inactive) |
| COC(=O)c1nc(-c2ccc3c(n2)C(=O)C(Br)=CC3=O)c2[nH]c3ccccc3c2c1C | 0% (inactive) |
| COC1=CC(=O)c2nc(C#N)ccc2C1=O | 98% |
| COC(=O)c1nc(C(=O)OC)c(NC(C)=O)c(-c2ccccc2Br)c1C | 67% |
| NC1=CC(=O)c2ccc(-c3cc(C(=O)O)ccc3N)nc2C1=O | 97% |
| COC(=O)c1cc(-c2ccccc2)c(C(=O)OC)c(-c2ccc3ccccc3n2)n1 | -11% (inactive) |
| COc1ccc2nc(C#N)ccc2c1[N+](=O)[O-] | -13% (inactive) |
| CCOC(=O)c1nc(C(=O)OCC)c(C(=O)OCC)c(-c2ccc(OC)c(OC)c2OCc2ccccc2)c1C | 2% (inactive) |
| COC(=O)c1cccc(-c2ccc3c(n2)C(=O)C(Br)=CC3=O)n1 | 90% |
| NC1=CC(=O)c2ccc(-c3ccccn3)nc2C1=O | 88% |
| COC1=C(Br)C(=O)c2ncccc2C1=O | 90% |
| COC(=O)c1nnc(C(=O)OC)c(-c2ccc3cc(OC)ccc3n2)n1 | -2% (inactive) |
| COC(=O)c1cccc(-c2ccc3ccc(Br)c(O)c3n2)n1 | 27% (inactive) |
| O=C(O)c1cccc(-c2ccc3ccc(Br)c(OCc4ccccc4)c3n2)n1 | -8% (inactive) |
| NC1=CC(=O)c2ccc(-c3cccc(C(=O)O)n3)nc2C1=O | 98% |
| COC1=C(Br)C(=O)c2nc(-c3ccccn3)ccc2C1=O | 98% |
| COc1ccc2ncccc2c1[N+](=O)[O-] | -12% (inactive) |
| NC1=C(N)C(=O)c2ccccc2C1=O | 97% |
